The results in this text go back to ChEMBL document CHEMBL4513216, “Probing the Open Global Health Chemical Diversity Library for Multistage-Active Starting Points for Next-Generation Antimalarials” (ACS Infect Dis, 2020).

The nature of the data set: Toxicity liver stage against HepG2, at 10uM. The class given is cell-based. Further details: test concentration 10 uM, cell line HepG2-A16-CD81EGFP. The note with it: human, HepG2-A16-CD81EGFP cells; read-out: INHIBITION
The method, boiled down: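 Uninfected HepG2-A16-CD81EGFP cells, 3 × 10^3 per well, 1536-well, plated on prespotted compound at 10 μM final, parasite-free screening media added to match infected plates; puromycin 10 μM positive, DMSO 0.5% negative; run in parallel with 48 h PbLuc assay at 37 °C, 5% CO2; viability by CellTiter-Glo luminescence, normalized to controls.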
As for `Cc1ccccc1CC(=O)N1CC[C@@](O)(CNS(C)(=O)=O)[C@H](O)C1`, the cytotoxicity at 10 µM is -25.6%. For the molecule `COc1ccc(C(N)c2cccc(S(C)(=O)=O)c2)cc1` (configuration not stated), the cytotoxicity at 10 µM came out at 4.69%. The figure for `CNC(=O)C(C)(C)N1CCC[C@H]1C(=O)NCC(C)C` is 1.55%; for `O=C(C1CCOCC1)N1CCO[C@H]2[C@H](Oc3ccccn3)CC[C@@H]21` it is -99.6%; for `COC(=O)CCNC(=O)c1ccoc1CN1c2ccccc2CC1C` (configuration not stated) it is -9.23%. The result for `CC(C)c1nc(CN(C)C(=O)CCS(=O)(=O)c2ccccc2)no1` reads -20.3%. The figure for `N#CC(NC(=O)CS(=O)(=O)C1CCCC1)c1ccc(F)cc1F` (configuration not stated) is 3.56%; for `CC(C)c1nn(C)c(Cl)c1CNCc1ccc(N(C)C)nc1` it is -13.6%. As for `Cc1cnn(CCNCC(O)COc2cc(Cl)ccc2Cl)c1` (configuration not stated), the cytotoxicity at 10 µM came to 2.22%. `COc1ccc(C[C@H]2CNCC[C@@H]2OC)cc1`: the cytotoxicity at 10 µM turned out to be 3.11%. The figure for `CC(C)Cn1cc(NC(=O)NCC2CCN(c3ccccc3)C2)cn1` (configuration not stated) is 2.53%.

For the molecule `CN1CCO[C@@H]2CN(S(=O)(=O)c3ccccc3F)CC[C@@H]2C1`, the cytotoxicity at 10 µM was 1.35%. The figure for `Cc1nc(CNC(=O)N(C)Cc2cnn(C)c2)cs1` is -14.3%; for `CCC1=NC2(CCC(C(=O)Nc3ccc(F)cc3)CC2)C(=O)N1C` (configuration not stated) it is 2.26%; for `Cc1ccc(CN(Cc2nc3c(cnn3C)c(=O)[nH]2)C2CC2)o1` it is -1.92%. Take `CC/N=c1\nc(NCC)nc2n1C(O)(Nc1ccc(C)cc1C)CS2` (configuration not stated): the cytotoxicity at 10 µM is -1.95%. The result for `Cc1cc(CS(=O)(=O)C(C)C(=O)N(C)c2ccccc2)on1` (configuration not stated) reads 2.74%; that for `COCC1c2nnn(C)c2CCN1C(=O)COc1ccccc1OC` (configuration not stated), -105%; that for `Cn1cc(Cl)c(CN2CCCC(Cn3cc(CO)nn3)C2)n1` (configuration not stated), 1.18%.

`COc1ccc(Br)c(C(=O)N2CCC(c3n[nH]c(C4CC4)n3)CC2)c1`: the cytotoxicity at 10 µM was -1.44%. The result for `O=C(NCCN1CCCCC1CO)c1cc(-c2ccccc2)on1` (configuration not stated) reads -5.53%; that for `CC[C@@H](CO)NC(=O)c1cc(COc2ccc(OC)cc2Cl)[nH]n1`, -34.4%. The result for `Cn1cc(C(=O)N2CCC(c3nccn3Cc3ccncc3)CC2)cn1` reads -0.658%; that for `O=C1O[C@@H]2CN(Cc3ccncc3)C[C@@H]2N1CCCN1CCOCC1`, -6.13%; that for `Cc1ccc(CS(=O)(=O)Cc2nc(N)nc(N(C)C)n2)cc1`, 3.13%. Turning to `CC(C)CNC(=O)CC1(Cn2cnnn2)CCCCC1`, the cytotoxicity at 10 µM came out at 11.1%. The figure for `CC(c1nc(C2CC2)no1)N1CCN(Cc2ccc(C#N)cc2)CC1` (configuration not stated) is 3.71%. The result for `CCN1CC(COC(=O)c2ccc(Br)cc2F)CC1=O` (configuration not stated) reads -2.45%; that for `CCOC(=O)N1CC(=O)N(CCc2ccccc2)CC(O)C1` (configuration not stated), -4.73%; that for `CCCc1nc(C)c(C(=O)NCCN2CCCCC2)s1`, -0.906%. The result for `Cc1cccc(CS(=O)(=O)c2nnc([C@@H](N)Cc3ccccc3)o2)c1` reads 7.09%; that for `CC(O)CN1CC2(CCC1=O)CCN(Cc1cc(F)ccc1Cl)CC2` (configuration not stated), 6.89%. As for `CC(C)c1nc(CN2CCCCC2)cs1`, the cytotoxicity at 10 µM was found to be 20.2%. The result for `CN(C)C(=O)CN1CCC(c2c(C(N)=O)sc3ncccc23)C1` (configuration not stated) reads 8.42%; that for `CS(=O)(=O)N1CCC(C(=O)NC(Cc2ccsc2)c2ccccn2)CC1` (configuration not stated), -2.91%.

In the case of `O=C1N(CC2CC2)CCCC1(O)CN1CCc2[nH]ncc2C1` (configuration not stated), the cytotoxicity at 10 µM was -2.2%. The figure for `Cc1nn(C)c(Cl)c1C1CCCN1C(=O)c1ccc[nH]1` (configuration not stated) is -8.57%; for `CC(C)NC(=O)[C@H]1CCS(=O)(=O)[C@@H]2CN(c3ncc(F)cn3)C[C@H]12` it is -136%; for `CCCN(C(=O)c1cnns1)C1CCCN(Cc2ccccc2)C1` (configuration not stated) it is -4.35%. The figure for `Cc1cc(NCCO)nc(N2CCC(Cc3ccccc3)CC2)c1C#N` is 4.35%. Consider `COc1c(C2CCCN2C(=O)c2ccc(N(C)C)nn2)c(C)nn1C` (configuration not stated), for which the cytotoxicity at 10 µM was -13.7%. The result for `COCC1CN(C(=O)Cc2ccsc2)Cc2c1cnn2C` (configuration not stated) reads -67%; that for `Cc1cnccc1CN1CC[C@@](C)(O)[C@H](Oc2ccccc2)C1`, -1.78%.

For `O=C(CCN1CCc2[nH]nc(C(F)(F)F)c2C1)Nc1ccccc1`, the cytotoxicity at 10 µM was -1.2%. The figure for `Cc1nn(CC(=O)O)c(C)c1NS(=O)(=O)c1cc2ccccc2s1` is -7.07%; for `COc1ccnc(N(C)Cc2csc(C)n2)n1` it is -2.62%; for `CC1CN(CCc2ccccn2)CCN1c1ccc2nncn2n1` (configuration not stated) it is -3.43%. The result for `N#CCCN(C(=O)CN1CCCC1C1CCCCC1)c1ccccc1` (configuration not stated) reads -12.1%; that for `Cc1ncnc2c1CCN(C(=O)c1ccsc1)CC2`, -0.443%.

With `CC(C)c1nc(CNC(=O)c2ccc(C(C)N3CCCCC3)o2)cs1` (configuration not stated), the cytotoxicity at 10 µM was -9.93%. The result for `N#Cc1cccc(N2CCCC3(CCC(=O)N(C4CCCC4)C3)C2)n1` (configuration not stated) reads -0.0436%; that for `Cc1ccc2c(c1)N(C(=O)c1cc[nH]c(=O)c1)CC(C)O2` (configuration not stated), 2.71%; that for `CC(NC(=O)C(C)(C)C)c1cc(O)nc(-c2cccnc2)n1` (configuration not stated), 6.5%. The result for `Cc1cnn(CC2CN(CCS(C)(=O)=O)CCO2)c1` (configuration not stated) reads -2.25%; that for `COc1cccc(N2C(=O)CC3(CCCNC3)C2=O)c1` (configuration not stated), 1.52%. The result for `COCC(=O)N1CCCCC1c1ccnc(Nc2ncc(C)s2)n1` (configuration not stated) reads -10.6%; that for `CN1CCN(C(=O)C2(S(C)(=O)=O)CCCC2)Cc2ccccc21`, -4.96%; that for `COc1ccc(-c2cc[nH]n2)cc1CNC1CCCC1`, -52.8%.

As to `CC(C)OCCN1CCN(c2ccc(Cl)cn2)CC1`, the cytotoxicity at 10 µM was -1.67%. The result for `CC(C)c1noc(CN2CCC(c3nc4cc(Cl)ccc4o3)CC2)n1` reads 1.81%.

Consider `COCCNC(=O)N1CCN(C(=O)Cc2ccccc2F)CC1`, for which the cytotoxicity at 10 µM is -8.85%. The result for `Cc1cccnc1CN(C)C(C(=O)O)c1ccc(-c2ccn[nH]2)cc1` (configuration not stated) reads 12.2%; that for `CC(=O)N1CC2(CCN(C(=O)N(C)C)CC2)c2cc(C)ccc21`, 7.7%. As to `CCN(CC1CN(Cc2ccccn2)CCO1)c1cccnn1` (configuration not stated), the cytotoxicity at 10 µM is -6.95%. The figure for `O[C@@H]1CN(Cc2cnccn2)C[C@H]1Oc1ccccc1` is -29.5%. The figure for `O=C(Nc1cccc(OCC(F)F)n1)c1ccncc1F` is -3.33%; for `O=C(Nc1ccccc1)N1C[C@@H]2CC[C@H]1CN(Cc1ccccc1)C2` it is 1.93%; for `COc1ccc(OCCC(=O)N2CCCC2Cn2cccn2)cc1` (configuration not stated) it is -39%. The figure for `CC(C)c1nc(CCNC(=O)NCc2ccnc(N(C)C)c2)cs1` is -4.69%; for `CCc1nc(-c2ccnc(N3CCNCC3)n2)no1` it is 11.9%.

In the case of `CNc1oc(-c2ccc(OC)c(S(=O)(=O)N3CCCC3)c2)nc1C#N`, the cytotoxicity at 10 µM was found to be 3.33%. The figure for `Cc1cnn(C2CCCN(C(=O)c3ccc(C(N)=O)cn3)C2)c1` (configuration not stated) is -7.35%; for `CCCOC1CCCN(C(=O)c2ccc(S(N)(=O)=O)cc2)C1` (configuration not stated) it is -13.6%. The figure for `CCc1nc(CNC2CCN(c3ccc(OC)cc3)CC2)cs1` is -12.8%; for `CCn1cc(-n2cc3nc(N4CCCC4)[nH]cc-3c2=O)cn1` it is 2.77%. The figure for `CC(=O)N1CCCn2nc(CNc3cc(C)ncn3)cc2C1` is 5.19%.

For `O=c1[nH]cc(Nc2ccccc2)c(=O)[nH]1`, the cytotoxicity at 10 µM was found to be 15.6%.

As to `Cc1cc(C)n(CC(C)NC(=O)NCc2c(C)cc(C)[nH]c2=O)n1` (configuration not stated), the cytotoxicity at 10 µM was -6.58%. The result for `Cc1cc(Br)ccc1CNC(=O)C1(O)CCSCC1` reads 8.88%. The result for `CCNC(=O)COc1ccc(C(=O)NC(C)CCc2ccco2)cc1` (configuration not stated) reads 12.2%; that for `CCOc1ncccc1CNS(=O)(=O)c1ccc2c(c1)CCC2`, 13.3%; that for `CC(Cn1cccn1)NCc1csc(-c2ccc(F)cc2)n1` (configuration not stated), -67.9%. The result for `CC(CNC1CCN(Cc2ccncc2)CC1)c1ccc(F)cc1F` (configuration not stated) reads -9.73%.

On to `O=C(NCCc1coc(-c2ccc(F)cc2)n1)NC1CC1`, for which the cytotoxicity at 10 µM was -3.24%. As to `Cc1ccc(NC2CCN(C(=O)c3ccsc3)CC2)nn1`, the cytotoxicity at 10 µM is -9.08%. The result for `Cc1ccc(S(C)(=O)=O)cc1NCC(=O)NCCC1=CCCCC1` reads 0.846%; that for `CCOCC1CN(CCOCc2ccccc2)Cc2c1cnn2C` (configuration not stated), -132%. The result for `O=C(Nc1cccc(F)c1)NC1CCN(Cc2ccncc2)CC1` reads -9.01%; that for `COc1ccc(NC(C)c2nnnn2-c2ccccc2)cc1F` (configuration not stated), 12.1%; that for `NC(=O)CN1CCC(NCc2cc(C(F)(F)F)ccc2Cl)CC1`, -3.01%. The result for `C=Cc1ccc(CN2C(=O)C3(CCNCC3)Nc3ccccc32)cc1` reads 3.39%; that for `CCC[C@H]1CN(c2nccc(OC)n2)C[C@@H]1NS(=O)(=O)N(C)C`, -140%; that for `CNC(=O)C1CNCCN1C(=O)c1ccc(C(F)(F)F)nc1C` (configuration not stated), -4.7%. In the case of `CCc1n[nH]c(C2CN(C(=O)Cn3ccccc3=O)CCO2)n1` (configuration not stated), the cytotoxicity at 10 µM is -0.746%.

Turning to `O=C(NCc1ccc(F)cc1F)C(c1cccnc1)N1CCOCC1` (configuration not stated), the cytotoxicity at 10 µM was -4.89%. The figure for `CCn1cc(S(=O)(=O)NC(CO)Cc2c[nH]c3ccccc23)cn1` (configuration not stated) is 10.8%. For the molecule `COc1ccc(C(C)C)cc1C1CC(=O)NCc2nc(N(C)C)sc21` (configuration not stated), the cytotoxicity at 10 µM was -1.22%.
